From ChEMBL document CHEMBL1142960, “Synthesis and structure-activity relationships for 2,4-dinitrobenzamide-5-mustards as prodrugs for the Escherichia coli nfsB nitroreductase in gene therapy” (J Med Chem, 2007)
In brackets after ≈: the same amount, converted by molar mass.

System: not listed separately
Experiment: Partition coefficient at pH 7.4 by shake-flask method
Type: physicochemical
Conditions: octanol/water
In short: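 Octanol-water partition coefficient by shake-flask at pH 7.4, reported with SEM.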

| Structure (SMILES) | logD |
| --- | --- |
| CS(=O)(=O)OCCN(CCBr)c1cc(C(=O)NCC(O)CO)c([N+](=O)[O-])cc1[N+](=O)[O-] (stereo not given) | -0.05 |
| O=C(NCCO)c1cc(N(CCBr)CCBr)c([N+](=O)[O-])cc1[N+](=O)[O-] | 1.69 |

System: V79
Experiment: Antiproliferative activity against chinese hamster wild-type V79 NTR-ve cells after 18 hrs
Type: functional, cell-based
Conditions: Cricetulus griseus, V79, 18 h

| Structure (SMILES) | IC50 |
| --- | --- |
| CS(=O)(=O)OCCN(CCBr)c1cc(C(=O)NCC(O)CO)c([N+](=O)[O-])cc1[N+](=O)[O-] (stereo not given) | 733 µM |
| O=C(NCCO)c1cc(N(CCBr)CCBr)c([N+](=O)[O-])cc1[N+](=O)[O-] | 80 µM |

System: V79
Experiment: Antiproliferative activity against chinese hamster V79 NTRpuro cells after 18 hrs
Type: functional, cell-based
Conditions: Cricetulus griseus, V79, 18 h

| Structure (SMILES) | IC50 |
| --- | --- |
| CS(=O)(=O)OCCN(CCBr)c1cc(C(=O)NCC(O)CO)c([N+](=O)[O-])cc1[N+](=O)[O-] (stereo not given) | 1 µM |
| O=C(NCCO)c1cc(N(CCBr)CCBr)c([N+](=O)[O-])cc1[N+](=O)[O-] | 0.43 µM |

System: V79
Experiment: Selectivity ratio of IC50 for V79 NTR-ve cells to IC50 for V79 NTRpuro cells
Type: functional, Cricetulus griseus
Conditions: not given

| Structure (SMILES) | Ratio IC50 |
| --- | --- |
| CS(=O)(=O)OCCN(CCBr)c1cc(C(=O)NCC(O)CO)c([N+](=O)[O-])cc1[N+](=O)[O-] (stereo not given) | 1660 |
| O=C(NCCO)c1cc(N(CCBr)CCBr)c([N+](=O)[O-])cc1[N+](=O)[O-] | 203 |

System: EMT6
Experiment: Antiproliferative activity against mouse wild type EMT6 NTR-ve cells after 18 hrs
Type: functional, cell-based
Conditions: EMT6, 18 h

| Structure (SMILES) | IC50 |
| --- | --- |
| CS(=O)(=O)OCCN(CCBr)c1cc(C(=O)NCC(O)CO)c([N+](=O)[O-])cc1[N+](=O)[O-] (stereo not given) | 712 µM |
| O=C(NCCO)c1cc(N(CCBr)CCBr)c([N+](=O)[O-])cc1[N+](=O)[O-] | 70 µM |

System: EMT6
Experiment: Antiproliferative activity against mouse EMT6 NTRpuro cells after 18 hrs
Type: functional, cell-based
Conditions: EMT6, 18 h

| Structure (SMILES) | IC50 |
| --- | --- |
| CS(=O)(=O)OCCN(CCBr)c1cc(C(=O)NCC(O)CO)c([N+](=O)[O-])cc1[N+](=O)[O-] (stereo not given) | 1.6 µM |
| O=C(NCCO)c1cc(N(CCBr)CCBr)c([N+](=O)[O-])cc1[N+](=O)[O-] | 0.08 µM |

System: EMT6
Experiment: Selectivity ratio of IC50 for EMT6 NTR-ve cells to IC50 forEMT6 NTRpuro cells
Type: functional, Mus musculus
Conditions: not given

| Structure (SMILES) | Ratio IC50 |
| --- | --- |
| CS(=O)(=O)OCCN(CCBr)c1cc(C(=O)NCC(O)CO)c([N+](=O)[O-])cc1[N+](=O)[O-] (stereo not given) | 527 |
| O=C(NCCO)c1cc(N(CCBr)CCBr)c([N+](=O)[O-])cc1[N+](=O)[O-] | 871 |

System: WiDr
Experiment: Antiproliferative activity against human wild type WiDr NTR-ve cells after 18 hrs
Type: functional, cell-based
Conditions: not given

| Structure (SMILES) | IC50 |
| --- | --- |
| CS(=O)(=O)OCCN(CCBr)c1cc(C(=O)NCC(O)CO)c([N+](=O)[O-])cc1[N+](=O)[O-] (stereo not given) | 804 µM |
| O=C(NCCO)c1cc(N(CCBr)CCBr)c([N+](=O)[O-])cc1[N+](=O)[O-] | 61 µM |

System: WiDr
Experiment: Antiproliferative activity against human WiDr NTRneo cells after 18 hrs
Type: functional, cell-based
Conditions: not given

| Structure (SMILES) | IC50 |
| --- | --- |
| CS(=O)(=O)OCCN(CCBr)c1cc(C(=O)NCC(O)CO)c([N+](=O)[O-])cc1[N+](=O)[O-] (stereo not given) | 3 µM |
| O=C(NCCO)c1cc(N(CCBr)CCBr)c([N+](=O)[O-])cc1[N+](=O)[O-] | 0.34 µM |

System: WiDr
Experiment: Selectivity ratio of IC50 for WiDr NTR-ve cells to IC50 for WiDr NTRneo cells
Type: functional, Homo sapiens
Conditions: not given

| Structure (SMILES) | Ratio IC50 |
| --- | --- |
| CS(=O)(=O)OCCN(CCBr)c1cc(C(=O)NCC(O)CO)c([N+](=O)[O-])cc1[N+](=O)[O-] (stereo not given) | 272 |
| O=C(NCCO)c1cc(N(CCBr)CCBr)c([N+](=O)[O-])cc1[N+](=O)[O-] | 182 |

System: not listed separately
Experiment: Antiproliferative activity against human wild type Skov3 NTR-ve cells after 18 hrs
Type: functional, cell-based
Conditions: not given

| Structure (SMILES) | IC50 |
| --- | --- |
| CS(=O)(=O)OCCN(CCBr)c1cc(C(=O)NCC(O)CO)c([N+](=O)[O-])cc1[N+](=O)[O-] (stereo not given) | 1110 µM |
| O=C(NCCO)c1cc(N(CCBr)CCBr)c([N+](=O)[O-])cc1[N+](=O)[O-] | 81 µM |

System: V79
Experiment: Clonogenic survival of V79 NTRoua cells after 5 hrs by MCL assay
Type: functional, Cricetulus griseus
Conditions: not given

| Structure (SMILES) | Activity |
| --- | --- |
| CS(=O)(=O)OCCN(CCBr)c1cc(C(=O)NCC(O)CO)c([N+](=O)[O-])cc1[N+](=O)[O-] (stereo not given) | >1300 µM |
| O=C(NCCO)c1cc(N(CCBr)CCBr)c([N+](=O)[O-])cc1[N+](=O)[O-] | 150 µM |

System: not listed separately
Experiment: Antiproliferative activity against human Skov3 NTRneo cells after 18 hrs
Type: functional, cell-based
Conditions: SK-OV-3, 18 h

| Structure (SMILES) | IC50 |
| --- | --- |
| CS(=O)(=O)OCCN(CCBr)c1cc(C(=O)NCC(O)CO)c([N+](=O)[O-])cc1[N+](=O)[O-] (stereo not given) | 1.7 µM |
| O=C(NCCO)c1cc(N(CCBr)CCBr)c([N+](=O)[O-])cc1[N+](=O)[O-] | 0.3 µM |

System: not listed separately
Experiment: Selectivity ratio of IC50 for Skov3 NTR-ve cells to IC50 for Skov3 NTRneo cells
Type: functional, Homo sapiens
Conditions: not given

| Structure (SMILES) | Ratio IC50 |
| --- | --- |
| CS(=O)(=O)OCCN(CCBr)c1cc(C(=O)NCC(O)CO)c([N+](=O)[O-])cc1[N+](=O)[O-] (stereo not given) | 640 |
| O=C(NCCO)c1cc(N(CCBr)CCBr)c([N+](=O)[O-])cc1[N+](=O)[O-] | 270 |

System: V79
Experiment: Clonogenic survival of 3% V79 NTRpuro cells in co-cultures with 97% V79 NTRoua after 5 hrs by MCL assay
Type: functional, Cricetulus griseus
Conditions: not given
In short: (§1)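 Multicellular layer cocultures of 3% V79-NTRpuro activators and 97% V79oua NTR-ve targets (ouabain-resistant), exposed to prodrug for 5 h. MCLs were then trypsin-dissociated and plated in ouabain or puromycin selective media for clonogenic survival. C10 (10% survival) interpolated for activators and targets; AC/TC ratio derived. Mean with SEM or range over independent experiments.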

| Structure (SMILES) | Activity |
| --- | --- |
| CS(=O)(=O)OCCN(CCBr)c1cc(C(=O)NCC(O)CO)c([N+](=O)[O-])cc1[N+](=O)[O-] (stereo not given) | 70 µM |
| O=C(NCCO)c1cc(N(CCBr)CCBr)c([N+](=O)[O-])cc1[N+](=O)[O-] | 5.2 µM |

System: V79
Experiment: Clonogenic survival of 97% V79 NTRoua cells in co-cultures with 3% V79 NTRpuro cells after 5 hrs by MCL assay
Type: functional, Cricetulus griseus
Conditions: not given
In short: as §1

| Structure (SMILES) | Activity |
| --- | --- |
| CS(=O)(=O)OCCN(CCBr)c1cc(C(=O)NCC(O)CO)c([N+](=O)[O-])cc1[N+](=O)[O-] (stereo not given) | >1300 µM |
| O=C(NCCO)c1cc(N(CCBr)CCBr)c([N+](=O)[O-])cc1[N+](=O)[O-] | 17 µM |

System: not listed separately
Experiment: Toxicity in ip dosed CD1 nude mouse in DMSO
Type: organism-based
Conditions: in vivo
In short: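 Maximum tolerated dose (MTD) determined in CD-1 nude mice after a single i.p. injection of prodrug, given in the vehicle named in each line.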

| Structure (SMILES) | MTD |
| --- | --- |
| CS(=O)(=O)OCCN(CCBr)c1cc(C(=O)NCC(O)CO)c([N+](=O)[O-])cc1[N+](=O)[O-] (stereo not given) | 1330 µmol/kg |

System: V79
Experiment: Clonogenic survival ratio of 3% V79 NTRpuro cells to 97% V79 NTRoua cells in co-culture
Type: functional, Cricetulus griseus
Conditions: not given
In short: as §1

| Structure (SMILES) | Ratio |
| --- | --- |
| CS(=O)(=O)OCCN(CCBr)c1cc(C(=O)NCC(O)CO)c([N+](=O)[O-])cc1[N+](=O)[O-] (stereo not given) | <0.05 |

System: WiDr
Experiment: Antitumor activity against mixed human 10% WiDr NTRneo/ 90% WiDr tumor cells injected in CD1 nude mouse assessed as growth delay at 1330 umol/kg, ip in DMSO
Type: functional
Conditions: not given
In short: (§2)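 WiDr-NTRneo tumours (100% NTR+ve, or 1:9 NTR+ve:NTR-ve mixtures) in CD-1 nude mice, given a single i.p. dose at MTD. Read-out is median growth delay to 15 mm mean diameter, plus tumours not palpable 100 days after treatment. Aziridine given at 200 µmol/kg as positive control in every experiment.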

| Structure (SMILES) | Activity |
| --- | --- |
| CS(=O)(=O)OCCN(CCBr)c1cc(C(=O)NCC(O)CO)c([N+](=O)[O-])cc1[N+](=O)[O-] (stereo not given) | 9 days |

System: not listed separately
Experiment: Solubility in alpha MEM
Type: physicochemical
Conditions: not given
In short: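 Solubility (mM) in α-MEM with 5% fetal calf serum at ambient temperature, measured by HPLC.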

| Structure (SMILES) | solubility |
| --- | --- |
| CS(=O)(=O)OCCN(CCBr)c1cc(C(=O)NCC(O)CO)c([N+](=O)[O-])cc1[N+](=O)[O-] (stereo not given) | 1300 µM (≈ 688 µg/mL) |
| O=C(NCCO)c1cc(N(CCBr)CCBr)c([N+](=O)[O-])cc1[N+](=O)[O-] | 320 µM (≈ 155 µg/mL) |

System: not listed separately
Experiment: Stability in alpha MEM at 37 degC after 24 hrs
Type: physicochemical
Conditions: read-out: Stability
In short: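 Percent parent compound remaining, by HPLC, after holding in α-MEM with 5% fetal calf serum at 37 °C for 24 h.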

| Structure (SMILES) | remaining at 24 h |
| --- | --- |
| CS(=O)(=O)OCCN(CCBr)c1cc(C(=O)NCC(O)CO)c([N+](=O)[O-])cc1[N+](=O)[O-] (stereo not given) | 63% |
| O=C(NCCO)c1cc(N(CCBr)CCBr)c([N+](=O)[O-])cc1[N+](=O)[O-] | 76% |

System: WiDr
Experiment: Antitumor activity against human 100% WiDr NTRneo tumor cells injected in CD1 nude mouse assessed as growth delay at 1330 umol/kg, ip in DMSO
Type: functional
Conditions: not given
In short: as §2

| Structure (SMILES) | Activity |
| --- | --- |
| CS(=O)(=O)OCCN(CCBr)c1cc(C(=O)NCC(O)CO)c([N+](=O)[O-])cc1[N+](=O)[O-] (stereo not given) | 55 days |
